# ChEMBL document CHEMBL4819017 (Eur J Med Chem, 2021)
# Legend:
# [1] = target: Serine/threonine-protein kinase mTOR (Homo sapiens, UniProt P42345); test: Inhibition of recombinant human GST tagged mTOR (1360 to 2549 residues) expressed in baculovirus expression system measured by LanthaScreen assay
# How it was run: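 mTOR inhibition measured by LanthaScreen assay; IC50 values average two independent experiments.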
# Cytochrome P450 3A4 = Cytochrome P450 3A4 (Homo sapiens, UniProt P08684); test: Inhibition of CYP3A4 (unknown origin) using Luciferin-PPXE as substrate at 10 uM preincubated with enzyme and substrate for 5 mins followed by addition of NADPH regeneration system and measured after 60 mins by luminescence method; format: ADME
# How it was run: (§1)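 P450-Glo luminescence assays with these substrates: Luciferin-ME (CYP1A2), Luciferin-PPXE (CYP3A4), Luciferin-H (CYP2C9), LuciferinH-EG (CYP2C19), Luciferin-ME-EG (CYP2D6). Compounds run in 1/3 serial dilutions from 10 µM in 0.5% DMSO with enzyme and substrate. After 5 min preincubation, NADPH regeneration reagent added; 60 min at 37 °C, then detection reagent for 30 min. Background subtracted.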
# Cytochrome P450 1A2 = target: T1, Cytochrome P450 1A2 (Homo sapiens, UniProt P05177); test: Inhibition of CYP1A2 (unknown origin) using Luciferin-ME as substrate at 10 uM preincubated with enzyme and substrate for 5 mins followed by addition of NADPH regeneration system and measured after 60 mins by luminescence method; format: ADME; how it was run: as §1
# T1 sequence (P05177 whole entry): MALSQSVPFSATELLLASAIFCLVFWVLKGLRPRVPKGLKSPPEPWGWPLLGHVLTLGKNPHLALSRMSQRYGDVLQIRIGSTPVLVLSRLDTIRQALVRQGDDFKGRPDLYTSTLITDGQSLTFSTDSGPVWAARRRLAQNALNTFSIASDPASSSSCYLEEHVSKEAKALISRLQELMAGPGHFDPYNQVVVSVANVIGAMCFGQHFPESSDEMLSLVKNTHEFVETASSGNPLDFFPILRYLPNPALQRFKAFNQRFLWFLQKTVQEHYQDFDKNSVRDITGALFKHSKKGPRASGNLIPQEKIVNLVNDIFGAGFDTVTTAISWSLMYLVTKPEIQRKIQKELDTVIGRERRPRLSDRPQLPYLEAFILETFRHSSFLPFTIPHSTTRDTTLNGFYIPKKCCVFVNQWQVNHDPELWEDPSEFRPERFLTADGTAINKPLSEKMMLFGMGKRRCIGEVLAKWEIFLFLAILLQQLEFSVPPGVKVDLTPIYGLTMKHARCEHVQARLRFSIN
# [2] = Inhibition of PI3K/mTOR in human U2OS cells assessed as inhibition of AKT1 phosphorylation at Ser473 residue by C-ELISA; format: cell-based
# How it was run: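 U2OS osteosarcoma cells grown in 0.1% FBS and serum-stimulated. Endogenous phospho-AKT1 Ser473 quantified by cell-based ELISA with chemiluminescent substrate. Signal plotted against inhibitor concentration and fitted to a sigmoid dose-response curve.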
# [3] = Cmax in BALB/c mouse at 10 mg/kg, po measured for 8 hrs; format: ADME, organism-based; design: route oral, dose 10 mg/kg, time 8 hrs; settings: in vivo
# How it was run: (§2)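 BALB/c mice dosed I.V. or P.O. at the stated dose; plasma levels followed for 8 h. Parameters from noncompartmental analysis: AUC (h.ng/ml), T1/2 (h), Cl (L/h/Kg), Vd (L/Kg), Cmax (ng/ml), Tmax (h).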
# Homo sapiens = species on record: Homo sapiens; test: Selectivity ratio of IC50 for recombinant human GST tagged mTOR (1360 to 2549 residues) expressed in baculovirus expression system to IC50 for human full length p110alpha (1 to 1068 residues) expressed in baculovirus-infected Sf21 cells
# How it was run: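 mTOR activity measured by LanthaScreen assay. PI3K-α activity measured by ADP Hunter Plus (ADP accumulation, fluorescence ex 544/em 580 nm), normalized to no-compound control and fitted to a sigmoid dose-response curve. IC50s are the average of two independent experiments. Ratio is mTOR IC50 over PI3K-α IC50.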
# [4] = AUC(infinity) in BALB/c mouse at 10 mg/kg, po measured for 8 hrs; format: ADME, organism-based; design: route oral, time 8 hrs, dose 10 mg/kg; settings: in vivo; how it was run: as §2
# [5] = Metabolic stability in rat liver microsomes assessed as parent compound remaining in presence of NADPH regenerating system at 0.5 uM measured after 15 mins by LC-MS/MS analysis; format: ADME, Microsome; settings: read-out: Stabilty
# How it was run: (§3)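 Human, mouse or rat liver microsomes at 0.5 mg/ml protein with compound at 0.5 µM and NADPH-regenerating system, 37 °C with shaking. Control wells contain 0.1 M potassium phosphate instead of the regenerating system. Reaction stopped with acetonitrile/0.1% formic acid, centrifuged, supernatant analyzed by LC-MS/MS. Result is percent parent compound remaining.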
# Cytochrome P450 2D6 = Cytochrome P450 2D6 (Homo sapiens, UniProt P10635); test: Inhibition of CYP2D6 (unknown origin) using Luciferin-ME-EG as substrate at 10 uM preincubated with enzyme and substrate for 5 mins followed by addition of NADPH regeneration system and measured after 60 mins by luminescence method; format: ADME; how it was run: as §1
# [6] = Volume of distribution in BALB/c mouse at 5 mg/kg, iv measured for 8 hrs; format: ADME, organism-based; settings: in vivo
# How it was run: (§4)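 Dosing in BALB-C mice intravenously or orally, with plasma sampled over 8 h. Parameters (AUC, T1/2, Cl, Vd, Cmax, Tmax) come from a noncompartmental model. Units: AUC h.ng/ml, Vd L/Kg, Cmax ng/ml, Tmax h.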
# Cytochrome P450 2C9 = Cytochrome P450 2C9 (Homo sapiens, UniProt P11712); test: Inhibition of CYP2C9 (unknown origin) using Luciferin-H as substrate at 10 uM preincubated with enzyme and substrate for 5 mins followed by addition of NADPH regeneration system and measured after 60 mins by luminescence method; format: ADME; how it was run: as §1
# [7] = Plasma concentration in BALB/c mouse at 10 mg/kg, po measured for 8 hrs; format: ADME, organism-based; how it was run: as §4
# [8] = AUC (infinity) in BALB/c mouse at 5 mg/kg, iv measured for 8 hrs; format: ADME, organism-based; design: route intravenous, dose 5 mg/kg, time 8 hrs; settings: in vivo; how it was run: as §2
# [9] = Half life in BALB/c mouse at 5 mg/kg, iv measured for 8 hrs; format: ADME, organism-based; settings: in vivo; how it was run: as §2
# [10] = Oral bioavailability in BALB/c mouse at 10 mg/kg measured for 8 hrs; format: ADME, organism-based; settings: in vivo; how it was run: as §2
# [11] = Metabolic stability in mouse liver microsomes assessed as parent compound remaining in presence of NADPH regenerating system at 0.5 uM measured after 15 mins by LC-MS/MS analysis; format: ADME, Microsome; settings: read-out: Stabilty; how it was run: as §3
# Cytochrome P450 2C19 = Cytochrome P450 2C19 (Homo sapiens, UniProt P33261); test: Inhibition of CYP2C19 (unknown origin) using LuciferinH-EG as substrate at 10 uM preincubated with enzyme and substrate for 5 mins followed by addition of NADPH regeneration system and measured after 60 mins by luminescence method; format: ADME; how it was run: as §1
# [12] = Clearance in BALB/c mouse at 5 mg/kg, iv measured for 8 hrs; format: ADME, organism-based; settings: in vivo; how it was run: as §2
# [13] = target: Phosphatidylinositol 4,5-bisphosphate 3-kinase catalytic subunit alpha isoform (Homo sapiens, UniProt P42336); test: Inhibition of human full length p110alpha (1 to 1068 residues) expressed in baculovirus-infected Sf21 cells by ADP-Hunter Plus assay
# [14] = Tmax in BALB/c mouse at 10 mg/kg, po measured for 8 hrs; format: ADME, organism-based; settings: in vivo; how it was run: as §4
# [15] = Metabolic stability in human liver microsomes assessed as parent compound remaining in presence of NADPH regenerating system at 0.5 uM measured after 15 mins by LC-MS/MS analysis; format: ADME, Microsome; settings: read-out: Stabilty; how it was run: as §3
# [16] = Half life in BALB/c mouse at 10 mg/kg, po measured for 8 hrs; format: ADME, organism-based; settings: in vivo; how it was run: as §2
# [17] = target: Voltage-gated inwardly rectifying potassium channel KCNH2 (Homo sapiens, UniProt Q12809); test: Inhibition of human ERG by fluorescence polarization assay
# How it was run: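 Predictor h-ERG membrane preparations (sonicated) incubated with test compound dilutions and fluorescent tracer (working 4X tracer at 4 nM) at room temperature for ≥1 h. Read-out by fluorescence polarization, ex 530/25, em 590/35.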
# Sequence of Phosphatidylinositol 4,5-bisphosphate 3-kinase catalytic subunit alpha isoform (P42336 whole entry, the tested form may be a part, canonical isoform): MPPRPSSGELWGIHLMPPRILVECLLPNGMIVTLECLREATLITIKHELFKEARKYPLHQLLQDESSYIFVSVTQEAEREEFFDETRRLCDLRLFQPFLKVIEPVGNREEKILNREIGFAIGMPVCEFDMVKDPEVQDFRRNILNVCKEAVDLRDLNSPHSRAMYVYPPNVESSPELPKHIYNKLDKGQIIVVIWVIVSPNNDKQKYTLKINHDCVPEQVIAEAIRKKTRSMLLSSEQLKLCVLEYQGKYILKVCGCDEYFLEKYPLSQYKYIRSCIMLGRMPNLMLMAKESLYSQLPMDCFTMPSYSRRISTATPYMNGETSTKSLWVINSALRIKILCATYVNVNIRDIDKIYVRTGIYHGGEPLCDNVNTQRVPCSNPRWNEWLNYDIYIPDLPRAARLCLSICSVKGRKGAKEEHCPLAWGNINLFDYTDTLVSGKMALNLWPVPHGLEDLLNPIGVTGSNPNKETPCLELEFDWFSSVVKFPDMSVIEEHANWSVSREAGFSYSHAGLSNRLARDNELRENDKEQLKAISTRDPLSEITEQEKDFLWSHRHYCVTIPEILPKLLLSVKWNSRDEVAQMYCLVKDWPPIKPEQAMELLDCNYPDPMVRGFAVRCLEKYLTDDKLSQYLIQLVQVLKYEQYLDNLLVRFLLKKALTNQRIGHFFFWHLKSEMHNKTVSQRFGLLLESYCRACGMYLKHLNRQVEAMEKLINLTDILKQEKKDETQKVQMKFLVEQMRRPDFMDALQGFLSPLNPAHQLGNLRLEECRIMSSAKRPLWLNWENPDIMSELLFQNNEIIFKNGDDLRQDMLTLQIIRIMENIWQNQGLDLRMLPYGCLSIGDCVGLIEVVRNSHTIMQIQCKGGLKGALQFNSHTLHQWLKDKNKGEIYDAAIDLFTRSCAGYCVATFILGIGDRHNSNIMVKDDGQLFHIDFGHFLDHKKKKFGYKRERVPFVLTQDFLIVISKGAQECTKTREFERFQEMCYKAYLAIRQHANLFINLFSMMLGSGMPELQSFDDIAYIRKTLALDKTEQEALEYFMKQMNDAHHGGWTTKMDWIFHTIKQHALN
# Sequence of Voltage-gated inwardly rectifying potassium channel KCNH2 (Q12809 whole entry): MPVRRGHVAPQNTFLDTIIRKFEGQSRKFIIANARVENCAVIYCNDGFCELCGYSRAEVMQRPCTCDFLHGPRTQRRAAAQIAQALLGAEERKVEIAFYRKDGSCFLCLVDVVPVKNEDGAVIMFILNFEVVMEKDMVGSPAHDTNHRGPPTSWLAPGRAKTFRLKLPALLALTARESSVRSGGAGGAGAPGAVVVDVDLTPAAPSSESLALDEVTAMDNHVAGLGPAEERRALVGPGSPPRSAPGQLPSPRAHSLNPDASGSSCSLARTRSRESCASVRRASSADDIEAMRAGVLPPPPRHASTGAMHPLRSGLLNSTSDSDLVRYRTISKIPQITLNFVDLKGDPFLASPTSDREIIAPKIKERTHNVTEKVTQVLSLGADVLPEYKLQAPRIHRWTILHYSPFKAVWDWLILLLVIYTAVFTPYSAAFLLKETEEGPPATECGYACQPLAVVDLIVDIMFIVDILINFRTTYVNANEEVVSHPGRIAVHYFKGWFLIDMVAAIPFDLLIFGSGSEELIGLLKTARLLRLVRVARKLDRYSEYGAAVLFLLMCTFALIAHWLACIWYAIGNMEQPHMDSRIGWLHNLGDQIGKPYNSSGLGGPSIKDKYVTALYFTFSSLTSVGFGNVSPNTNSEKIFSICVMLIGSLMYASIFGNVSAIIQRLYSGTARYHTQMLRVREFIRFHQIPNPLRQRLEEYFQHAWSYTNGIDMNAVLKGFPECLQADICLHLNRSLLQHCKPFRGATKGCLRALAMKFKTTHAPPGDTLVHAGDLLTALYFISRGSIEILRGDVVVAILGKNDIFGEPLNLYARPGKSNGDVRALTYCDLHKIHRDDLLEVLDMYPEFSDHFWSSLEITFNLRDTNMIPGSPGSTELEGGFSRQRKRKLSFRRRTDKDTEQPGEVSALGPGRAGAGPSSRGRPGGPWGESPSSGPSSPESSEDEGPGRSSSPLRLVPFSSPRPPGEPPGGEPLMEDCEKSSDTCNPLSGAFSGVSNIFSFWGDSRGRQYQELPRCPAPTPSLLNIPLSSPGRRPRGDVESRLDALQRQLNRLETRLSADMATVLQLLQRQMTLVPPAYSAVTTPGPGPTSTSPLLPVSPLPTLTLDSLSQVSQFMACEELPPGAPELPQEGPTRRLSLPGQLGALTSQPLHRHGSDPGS
# Sequence of Cytochrome P450 3A4 (P08684 whole entry): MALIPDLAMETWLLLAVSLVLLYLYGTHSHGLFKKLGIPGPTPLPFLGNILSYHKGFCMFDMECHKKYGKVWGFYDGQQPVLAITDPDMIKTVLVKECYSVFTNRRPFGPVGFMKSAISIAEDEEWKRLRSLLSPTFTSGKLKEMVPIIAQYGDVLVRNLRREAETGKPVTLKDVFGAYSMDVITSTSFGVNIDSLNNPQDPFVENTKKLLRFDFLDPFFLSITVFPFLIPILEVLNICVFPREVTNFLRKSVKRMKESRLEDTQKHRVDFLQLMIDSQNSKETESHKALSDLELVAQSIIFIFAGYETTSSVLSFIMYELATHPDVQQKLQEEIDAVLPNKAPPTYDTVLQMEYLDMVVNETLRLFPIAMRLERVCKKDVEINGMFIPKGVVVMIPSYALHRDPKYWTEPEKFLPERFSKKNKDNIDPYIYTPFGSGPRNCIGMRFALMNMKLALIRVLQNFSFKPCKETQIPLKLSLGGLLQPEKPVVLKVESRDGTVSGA
# Sequence of Cytochrome P450 2D6 (P10635 whole entry): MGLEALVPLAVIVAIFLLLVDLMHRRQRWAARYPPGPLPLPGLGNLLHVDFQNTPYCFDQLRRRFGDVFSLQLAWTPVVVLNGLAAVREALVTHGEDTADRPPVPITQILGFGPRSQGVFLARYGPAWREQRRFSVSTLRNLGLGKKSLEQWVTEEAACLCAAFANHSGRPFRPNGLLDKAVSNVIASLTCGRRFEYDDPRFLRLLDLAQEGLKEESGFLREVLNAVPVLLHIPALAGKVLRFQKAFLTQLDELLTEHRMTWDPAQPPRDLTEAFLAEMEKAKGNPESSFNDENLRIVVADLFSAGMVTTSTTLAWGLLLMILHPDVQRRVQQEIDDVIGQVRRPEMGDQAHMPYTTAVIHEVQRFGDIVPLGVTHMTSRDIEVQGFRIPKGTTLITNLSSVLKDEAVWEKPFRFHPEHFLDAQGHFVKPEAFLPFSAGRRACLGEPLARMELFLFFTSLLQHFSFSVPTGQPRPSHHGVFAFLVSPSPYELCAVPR
# Sequence of Cytochrome P450 2C9 (P11712 whole entry): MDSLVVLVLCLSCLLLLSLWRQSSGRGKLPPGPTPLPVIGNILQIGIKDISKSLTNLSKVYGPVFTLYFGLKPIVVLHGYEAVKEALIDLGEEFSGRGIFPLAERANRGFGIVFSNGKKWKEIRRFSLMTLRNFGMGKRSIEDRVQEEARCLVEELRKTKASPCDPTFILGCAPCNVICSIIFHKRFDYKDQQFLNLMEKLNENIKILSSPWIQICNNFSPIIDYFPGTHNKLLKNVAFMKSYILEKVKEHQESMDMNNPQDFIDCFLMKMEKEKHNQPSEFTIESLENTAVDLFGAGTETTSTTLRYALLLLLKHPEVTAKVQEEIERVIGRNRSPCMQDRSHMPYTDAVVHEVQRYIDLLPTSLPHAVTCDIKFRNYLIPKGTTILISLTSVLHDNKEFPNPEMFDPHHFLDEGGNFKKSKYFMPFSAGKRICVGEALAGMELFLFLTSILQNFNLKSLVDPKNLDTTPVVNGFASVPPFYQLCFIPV
# Sequence of Cytochrome P450 2C19 (P33261 whole entry): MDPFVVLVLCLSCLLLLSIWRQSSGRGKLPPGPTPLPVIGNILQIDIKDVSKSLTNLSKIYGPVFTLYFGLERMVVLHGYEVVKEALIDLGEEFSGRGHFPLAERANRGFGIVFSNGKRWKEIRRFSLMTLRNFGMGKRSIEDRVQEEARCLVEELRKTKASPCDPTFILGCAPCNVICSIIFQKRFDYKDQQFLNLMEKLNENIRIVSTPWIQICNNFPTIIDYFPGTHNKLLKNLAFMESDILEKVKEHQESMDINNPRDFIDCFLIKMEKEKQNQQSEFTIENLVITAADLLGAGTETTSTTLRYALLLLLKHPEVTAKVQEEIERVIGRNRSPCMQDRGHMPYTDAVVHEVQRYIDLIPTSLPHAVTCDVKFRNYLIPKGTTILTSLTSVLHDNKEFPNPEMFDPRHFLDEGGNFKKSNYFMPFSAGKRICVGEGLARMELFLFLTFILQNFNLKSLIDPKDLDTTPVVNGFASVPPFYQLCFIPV
structure (smiles),measurement,setting,value
COc1ncc2cc1NS(=O)(=O)c1cccc(c1)C(=O)NCCn1cc(cn1)-c1ncnc3ccc-2cc13,IC50,[1],16.5 nM
COc1ncc2cc1NS(=O)(=O)c1cccc(c1)C(=O)NCc1cncc(c1)-c1ncnc3ccc-2cc13,IC50,Cytochrome P450 3A4,> 30 µM
same,IC50,Cytochrome P450 1A2,> 30 µM
same,EC50,[2],20.6 nM
same,Cmax,[3],1270 ng/mL
same,Ratio IC50,Homo sapiens,3.8
same,AUC(0-inf),[4],8760 ng·h/mL
same,"remaining at 0.25 h, 0.5 µM",[5],86%
same,IC50,Cytochrome P450 2D6,> 30 µM
same,Vd,[6],0.59 L/kg
same,IC50,Cytochrome P450 2C9,> 30 µM
same,concentration at 8 h,[7],424 ng/mL
same,AUC(0-inf),[8],9200 ng·h/mL
same,half-life,[9],175 min
same,bioavailability,[10],47.6%
same,"remaining at 0.25 h, 0.5 µM",[11],76%
same,IC50,[1],4.9 nM
same,IC50,Cytochrome P450 2C19,> 30 µM
same,clearance,[12],9 mL/min/kg
same,IC50,[13],1.3 nM
same,Tmax,[14],9.6 min
same,"remaining at 0.25 h, 0.5 µM",[15],80%
same,half-life,[16],341 min
same,IC50,[17],> 30 µM
COc1ncc2cc1NS(=O)(=O)c1cccc(c1)C(=O)NCc1cccc(c1)-c1cnn3ccc-2nc13,Ratio IC50,Homo sapiens,> 22
same,IC50,[1],> 10000 nM
same,IC50,[13],445 nM
same,IC50,[17],> 30 µM
COc1ncc2cc1NS(=O)(=O)c1cc(c(F)cc1F)C(=O)NCc1cncc(c1)-c1ccnc3ccc-2nc13,IC50,[1],5.4 nM
COc1ncc2cc1NS(=O)(=O)c1cccc(c1)C(=O)NCCn1cc(cn1)-c1cnc3ccc-2nn13,IC50,[1],5.6 nM
COc1ncc2cc1NS(=O)(=O)c1cccc(c1)C(=O)NCCn1cc(cn1)-c1cnn3ccc-2nc13,IC50,[1],66.3 nM
COc1ncc2cc1NS(=O)(=O)c1cccc(c1)C(=O)N1CCc3ccc(cc3C1)-c1ccnc3ccc-2cc13,IC50,[1],250 nM
COc1ncc2cc1NS(=O)(=O)c1cccc(c1)C(=O)NCc1cccc(c1)-c1ccnc3ccc-2cc13,IC50,[1],20.9 nM
COc1ncc2cc1NS(=O)(=O)c1cccc(c1)C(=O)NCc1cncc(c1)-c1ccnc3ccc-2cc13,IC50,[1],0.3 nM
COc1ncc2cc1NS(=O)(=O)c1cccc(c1)C(=O)NCc1cncc(c1)-c1ccnc3ccc-2nc13,IC50,[1],49 nM
same,IC50,[17],> 30 µM
COc1ncc2cc1NS(=O)(=O)c1cccc(c1)C(=O)NCc1cncc(c1)-c1cnc3ccc-2nn13,EC50,[2],99.4 nM
same,Ratio IC50,Homo sapiens,5.5
same,IC50,[1],16.7 nM
same,IC50,[13],3 nM
same,IC50,[17],> 30 µM
COc1ncc2cc1NS(=O)(=O)c1cccc(c1)C(=O)NCc1cncc(c1)-c1cnn3ccc-2nc13,IC50,[1],67.6 nM
COc1ncc2cc1NS(=O)(=O)c1cccc(c1)C(=O)NCc1cccc(c1)-c1ncnc3sc-2cc13,IC50,[1],4.7 nM
